# Assay outcomes (PubChem BioAssay)
# Apaf1 inhib = blocks human Apaf-1 apoptosome activity. 0.71% of 330,000 active. reconstituted apoptosome caspase-3 activity, DEVD-Rh110 fluorescence. O14727. inhibition, % at 20 µM. AID 489030; active = inhibition of at least 40% at 20 µM;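 note: plate controls were DMSO wells for no effect and DEVD-CHO caspase inhibitor wells for full effect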
#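 Assay system: Apoptosome proteins | Medium: pH 7.5 Hepes buffer with CHAPS, BSA, DTT | Also added: Cytochrome c and DEVD-Rh110 substrate | Times: 30 min plus 50 min, RT | Detection: Rhodamine 110 fluorescence at Ex 480/Em 540 nm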
# SENP8 block-1 = inhibitors of human SENP8 protease. Q96LD8. 1.2% of 330,000 active. AID 2540. purified SENP8, Z-RLRGG-aminoluciferin cleavage, luminescence. inhibition, % at 10 µM; in the data active = inhibition above about 50%
# Target sequence (Q96LD8 whole entry, looked up): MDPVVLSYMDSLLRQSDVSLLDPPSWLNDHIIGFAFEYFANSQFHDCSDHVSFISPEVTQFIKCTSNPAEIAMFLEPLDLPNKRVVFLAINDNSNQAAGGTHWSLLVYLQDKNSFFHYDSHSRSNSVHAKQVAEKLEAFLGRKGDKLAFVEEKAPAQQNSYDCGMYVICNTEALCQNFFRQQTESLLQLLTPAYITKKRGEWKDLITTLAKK
# UBC13 polyUb = blocks human UBC13 polyubiquitin chain formation; TR-FRET; P61088; inhibition, % at 20 µM; 0.47% of 330,000 active; in the data active = inhibition above about 45%, passing the limit was not always enough
# Target sequence (P61088 whole entry, looked up): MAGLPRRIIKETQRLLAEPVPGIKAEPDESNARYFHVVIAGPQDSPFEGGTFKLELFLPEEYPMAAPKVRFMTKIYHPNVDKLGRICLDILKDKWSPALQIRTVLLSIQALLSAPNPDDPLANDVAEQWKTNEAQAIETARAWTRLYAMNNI
# SENP8 block-2 = SENP8 (human) protease inhibition; Q96LD8; recombinant SENP8, Nedd8 substrate fluorescence; inhibition, % at 20 µM; 0.64% of 360,000 active; in the data active = inhibition mostly above about 40%, no sharp cut-off; inactive = mostly below about 27%
# SENP6 block = inhibitors of human SENP6 protease. Q9GZR1. inhibition, % at 10 µM. Recombinant SENP6 catalytic domain, aminoluciferin luminescence. 1.8% of 330,000 active;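 active = inhibition above about 50% at the single tested dose, limit read from the data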;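 note: plate controls were DMSO wells with enzyme for no effect and DMSO wells lacking enzyme for full effect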
# SENP7 block = inhibitors of human SENP7 protease; Q9BQF6; recombinant SENP7, Z-RLRGG-aminoluciferin luminescence, 40 min; inhibition, % at 5 µM; 1.5% of 330,000 active; AID 434973;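 active = inhibition above about 50% at the single test dose, limit read from the data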;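 note: plate controls were DMSO with enzyme for no effect and no enzyme buffer wells for full effect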
# SENP8 inh conf = SENP8 (human) inhibition, single concentration confirmation; shares compounds with SENP8 block-2; purified SENP8, Nedd8-AMC/pro-Nedd8 cleavage fluorescence, 30 min; inhibition, % at 25 µM; 15% of 1,400 active; AID 624319; in the data active = inhibition mostly above about 39%, no sharp cut-off; inactive = mostly below about 34%
# An asterisk follows results filed as active; i = inactive; · = not tested or not shown; ! = not active in a repeat. Rows were chosen to be rich in hits. Some 3% of all compounds tested hit in one or more screens of this group.
SMILES,Apaf1 inhib,SENP8 block-1,UBC13 polyUb,SENP8 block-2,SENP6 block,SENP7 block,SENP8 inh conf
COc1c(-c2ccccc2)oc2c(ccc3occc32)c1=O,-8,1,7,-188,-1,1,·
CCOc1ccc(/C=C2\CCC(C3CCCC3)C2=O)cc1OC (centres undefined),10,-3,-4,11,18,1,·
CCOc1ccc(/C=N/NC(=O)c2ccc3nc[nH]c3c2)cc1OC,·,·,·,-232,·,·,·
C/C=C/c1ccccc1OCc1ccc(C(=O)O)o1,3,-14,-7,14,-5,-11,·
c1ccc(CNCCC(Cc2ccccc2)c2ccco2)cc1 (centres undefined),2,-5,20,48*,-16,4,-9
Cc1ccc(NS(=O)(=O)c2ccc(C(=O)NCc3ccc(S(N)(=O)=O)cc3)cc2)cc1,0,-3,7,-28,7,-7,·
O=C(COc1ccc(Br)cc1CO)Nc1ccc(F)cc1,8,-11,-2,41*,-16,-6,18
Cc1cnn(-c2cc(N/N=C/c3ccccc3F)ncn2)c1,1,-1,-12,12,-10,-2,·
CCN(CC)S(=O)(=O)c1ccc(N/N=C/c2ccccc2OCC(=O)O)c([N+](=O)[O-])c1,4,6,-82,51*,3,4,25
C(=N\n1cnnc1)/c1nc2ccccc2[nH]1,0,3,0,i,-3,11,·
CSc1cc(C)n(-c2ccc(Cl)cc2)c(=S)c1C(C)=O,-4,4,-3,42*,10,1,15
CCc1nc(SCC(=O)N2CCCc3ccccc32)c2oc3ccccc3c2n1,8,2,6,46*,-4,6,7
CN(C)c1cc(Nc2cccc(O)c2)c([N+](=O)[O-])c2nonc12,-3,4,-17,45*,-2,-4,36
c1ccc(NC2=NCCN2CCCC2CCCC2)cc1,6,-8,7,13,-5,5,·
COc1ccc(NC(=O)C2CC(=O)N/C(=N/NC(=O)c3ccc(Cl)cc3)S2)cc1 (centres undefined),9,-2,-5,40*,7,12,9
CC(c1nnc(SCC(=O)Nc2cccnc2Cl)n1-c1ccccc1)N(C)C (centres undefined),4,-3,4,9,11,4,·
COc1ccc(Nc2nc(NN)nc(C)c2[N+](=O)[O-])cc1,12,1,-16,60*,-5,6,14
CCOC(=O)C(=CNNc1ccccc1)C(=O)OCC,-4,0,-1,45*,-10,4,20
Cc1ccccc1N=C1SCCN1C(=O)CN1C(=O)NC2(CCCC2)C1=O,6,7,0,8,3,0,·
Cc1ccc2c(cnn2C(=O)CCC(=O)NCc2ccccc2Cl)c1,17,-7,-8,11,-8,17,·
CC(=O)c1ccc(Nc2ccc([N+](=O)[O-])c3nonc23)cc1,4,11,-233,32,37,16,·
COc1cccc(NC(=O)c2ccccc2C(F)(F)F)c1,2,-5,-4,8,-17,-12,·
c1ccc(-c2noc(-c3ccno3)n2)nc1,-8,-5,-2,29,-17,7,·
CSCC[C@H](NC(=O)N1C[C@H]2C[C@@H](C1)c1cccc(=O)n1C2)C(=O)Nc1ccc(NC(C)=O)cc1,1,-6,-6,46*,-4,1,9
N#Cc1cnc(Nc2nc3ccccc3o2)nc1-c1ccccc1,8,-14,-11,4,-30,-1,·
SMILES,Apaf1 inhib,SENP8 block-1,UBC13 polyUb,SENP8 block-2,SENP6 block,SENP7 block,SENP8 inh conf
Cc1c2ccncc2cc2c1[nH]c1ccccc12,·,·,·,-483,·,·,·
O=C(NC(=S)N1CCN(C/C=C/c2ccccc2)CC1)c1c(F)cccc1F,7,-1,-2,43*,11,8,8
Cc1cc(NS(=O)(=O)c2ccc(NC(=O)C(C(C)C)N3C(=O)c4ccccc4C3=O)cc2)nc(C)n1 (centres undefined),-5,0,-7,11,2,4,·
CS(=O)(=O)N1CCN=C1SCc1ccc([N+](=O)[O-])cc1,0,-2,-4,19,8,-6,·
O=c1[nH]cnc2c1ccn2C1OC(CO)C(O)C1O (centres undefined),·,·,·,41*,·,·,9
COc1cc(C)c(S(=O)(=O)NCc2cccs2)cc1C,4,-10,0,41*,-13,14,11
Cc1cccc(NC(=O)c2ccc([N+](=O)[O-])s2)c1C,9,-13,-13,17,-2,-13,·
COc1cc(=O)n(C)c2c(O)cccc12,1,-5,19,56*,-15,-1,0
O=C1CCC(C(=O)O)N1 (centres undefined),-10,3,9,52*,-16,-2,17
Cn1c(NNC(=O)c2c(F)cccc2F)cc(=O)n(C)c1=O,-13,6,-19,48*,-10,7,48*
CCN1C(=S)SC(=O)C1=C1C=C(C)OC(C)=C1,4,-20,-48,48*,-14,-4,6
CCC(CC)C(=O)N(C)c1c(C)nc2c(OCC=C(C)C)cccn12,·,·,·,40*,·,·,26
COc1cc(SC#N)ccc1N=Cc1c(C)[nH]n(-c2ccc(Cl)cc2)c1=O,25,-14,-28,61*,8,-2,12
Cc1cccc(N(C)C(=O)c2cc(S(=O)(=O)N3CCc4ccccc43)cn2C)c1,18,-4,1,46*,-4,-3,-9
CC(C)C(=O)NS(=O)(=O)c1ccc(N)cc1,-14,-2,6,47*,1,1,11
CC(C)C1NCCc2c1sc1ccccc21 (centres undefined),2,-2,9,43*,4,0,-8
CCOC(=O)CC(=O)Nc1ccc(C)cc1,1,5,5,40*,0,3,12
CCOc1ccc(CNC(=O)CCc2cn(C)c3ccccc23)cc1,3,-3,7,12,-15,1,·
Cc1c(N=Cc2nc3ccccc3[nH]2)c(=O)n(-c2ccccc2)n1C,6,16,-8,22,-5,1,·
CCOC(=O)c1cc([N+](=O)[O-])cc([N+](=O)[O-])c1Sc1ncnc2nc[nH]c12,·,·,·,63*,·,·,34
COc1ccc(CSc2nnnn2C)cc1[N+](=O)[O-],3,2,8,48*,-3,9,14
